The source made the active and inactive calls.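 How the source made its calls: active means mean EC50 below 10 µM; inactive means the rest.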

Chain of Type-1 angiotensin II receptor (Homo sapiens) (P30556 whole entry, looked up, the tested form may be a part): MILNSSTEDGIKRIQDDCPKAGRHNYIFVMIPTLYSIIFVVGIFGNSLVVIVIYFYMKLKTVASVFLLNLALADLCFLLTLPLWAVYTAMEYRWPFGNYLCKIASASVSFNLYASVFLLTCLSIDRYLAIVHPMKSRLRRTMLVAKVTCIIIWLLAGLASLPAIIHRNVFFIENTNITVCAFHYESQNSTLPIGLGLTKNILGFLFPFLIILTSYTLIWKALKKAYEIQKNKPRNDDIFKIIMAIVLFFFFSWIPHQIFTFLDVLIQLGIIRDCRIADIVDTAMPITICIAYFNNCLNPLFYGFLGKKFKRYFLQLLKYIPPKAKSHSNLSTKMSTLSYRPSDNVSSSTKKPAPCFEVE

This experiment concerns the target Type-1 angiotensin II receptor (Homo sapiens) (UniProt P30556). Description: AT1 receptor agonists, beta-arrestin recruitment, SAR follow-up, selectivity assay for APJ agonist project, cell-based, CHO-K1 PathHunter, luminescence, set 2 (AID 488986). As to conditions: CHO-K1 AGTR1 PathHunter beta-arrestin, 90 min. In short, it runs like this: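 test system = CHO-K1 cells expressing human AT1 receptor, beta-arrestin fragment complementation | schedule = overnight seeding, 90 min dark exposure 25 °C, 60 min detection | measured by = luminescence from complemented beta-galactosidase fragments after detection reagent | probe or stimulus = angiotensin II 1 µM final (positive control) | controls = 1 µM angiotensin II as high control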
For orientation: Activated receptors often draw arrestin, which recruitment assays turn into a signal.
For orientation: EC50 means the concentration at which the effect is half-maximal. Turning to `CCN1C(=O)/C(=C/C=C2/SC(c3ccccc3)=C(c3ccccc3)N2CC)SC1=S`, the EC50 is > 79 µM (inactive).
As for `CCCCN(C)CCn1c(=S)[nH]c2cc(OCC)c(OCC)cc2c1=O`, the EC50 was > 79 µM (inactive).
As for `CCc1nnc(NC(=O)CSc2nc3cccnc3n2Cc2ccccc2)s1`, the EC50 was > 79 µM (inactive).
With `CCOc1ccc(S(=O)(=O)Nc2nc(-c3ccccc3)cs2)cc1`, the EC50 is > 79 µM (inactive).
Regarding `CC1=C/C(=N/OS(=O)(=O)c2ccccc2)C(C(C)C)=CC1=O`, the EC50 was > 79 µM (inactive).
`CC1=CC(=O)C(C(C)(C)C)=C/C1=N/OS(=O)(=O)c1ccccc1`: the EC50 was > 79 µM (inactive).
As to `CCc1nnc(NC(=O)CSc2nc3cccnc3n2C2CCCCC2)s1`, the EC50 is > 79 µM (inactive).
On to `CCOc1cc2[nH]c(=S)n(CCN3CCC(C)CC3)c(=O)c2cc1OCC`, for which the EC50 is > 79 µM (inactive).
As for `CC1=CC(=O)C(C2CCCCC2)=C/C1=N/OS(=O)(=O)c1ccccc1`, the EC50 was > 79 µM (inactive).
Take `CC(C)C1=CC(=NOS(=O)(=O)c2ccccc2)C=C(C(C)C)C1=O`: the EC50 is > 79 µM (inactive).
With `Cc1cc(C)n2nc3nc(N4CCCCC4)nc(-c4ccccc4)c3c2n1`, the EC50 is > 79 µM (inactive).
On to `Cc1cc(O)c(C2CCCCC2)cc1N=O`, for which the EC50 was > 79 µM (inactive).
As for `CCOc1cc2[nH]c(=S)n(CCN3CCCCC3CC)c(=O)c2cc1OCC` (stereo not drawn), the figure is > 79 µM (inactive); as for `CCOc1cc2[nH]c(=S)n(CCCC(=O)NCc3ccccn3)c(=O)c2cc1OCC`, > 79 µM (inactive); as for `CC1=CC(=O)C=C/C1=N/OS(=O)(=O)c1ccc(C)cc1`, > 79 µM (inactive).
In the case of `CC1=CC(=NOS(=O)(=O)c2ccccc2)C(C)=CC1=O`, the EC50 was > 79 µM (inactive).
As to `CCN1C(=O)/C(=C/C=C2/Sc3ccccc3N2CC)SC1=S`, the EC50 is > 79 µM (inactive).
Consider `CCN1C(c2ccccc2)=C(c2ccccc2)S/C1=C\C=C1/SC(=S)N(C)C1=O`, for which the half-maximal effective concentration (EC50) is 4.96 µM.

The record behind these values is PubChem BioAssay AID488986 (Sanford-Burnham Center for Chemical Genomics, 2010).
